# From ChEMBL document CHEMBL1151448, “Comparative antianaerobic activities of doripenem determined by MIC and time-kill analysis” (2008)
# Activity calls are given as the source filed them. No cut-off for these calls is given here.
# Columns and labels:
# [1] = tested on: Prevotella denticola; experiment: Antimicrobial activity against beta lactamase-positive Prevotella denticola isolated from intra-abdominal infection and pelvic inflammatory disease patients after 48 hrs by agar dilution method; format: functional
# In short: (§1)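 CLSI agar dilution on brucella blood agar supplemented with laked sheep blood, hemin and vitamin K. Inocula of about 1 × 10^5 CFU/spot were applied by Steers replicator, and plates were incubated 48 h at 35°C in an anaerobic glove box. MIC was the concentration giving marked growth reduction versus the anaerobic control plate. QC strains were included each run, and β-lactamase was detected by Cefinase disk.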
# [2] = tested on: Clostridium perfringens; experiment: Bactericidal activity against Clostridium perfringens isolated from intra-abdominal infection and pelvic inflammatory disease patients assessed as bacterial killing at MIC after 24 hrs by time kill analysis; format: functional
# In short: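 Time-kill in prereduced brucella broth with 5% laked horse blood cells, hemin and vitamin K1. […] Viable counts taken at 6, 12, 24 and 48 h, plates incubated 48 h anaerobically. Kill scored as 90%, 99% or 99.9%; 99.9% defines bactericidal.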
# [3] = tested on: Porphyromonas levii; experiment: Antimicrobial activity against Porphyromonas levii isolated from intra-abdominal infection and pelvic inflammatory disease patients after 48 hrs by agar dilution method; format: functional; in short: as §1
# [4] = tested on: Prevotella intermedia; experiment: Antimicrobial activity against beta lactamase-positive Prevotella intermedia isolated from intra-abdominal infection and pelvic inflammatory disease patients after 48 hrs by time kill analysis; format: functional
# In short: (§2)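 The MIC was read by inspecting macrodilution time-kill tubes. Vials held prereduced brucella broth with 5% laked horse blood cells, hemin 5 μg/ml and vitamin K1 1 μg/ml. Final inoculum was 10^6–10^7 CFU/ml, prepared inside the anaerobe chamber. Vials were incubated 48 h at 35°C in a shaking water bath.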
# [5] = tested on: Bacteroides thetaiotaomicron; experiment: Bactericidal activity against beta lactamase-positive Bacteroides thetaiotaomicron isolated from intra-abdominal infection and pelvic inflammatory disease patients assessed as bacterial killing at 2 times MIC after 48 hrs by time kill analysis; format: functional
# In short: (§3)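 Macrodilution time-kill in prereduced brucella broth with 5% laked horse blood, hemin 5 μg/ml and vitamin K1 1 μg/ml, at final inoculum 10^6–10^7 CFU/ml. […] Viable counts were taken at 6, 12, 24 and 48 h on plates incubated 48 h anaerobically. 99.9% kill was taken as bactericidal.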
# [6] = tested on: Paraclostridium bifermentans; experiment: Antimicrobial activity against Clostridium bifermentans isolated from intra-abdominal infection and pelvic inflammatory disease patients after 48 hrs by agar dilution method; format: functional; in short: as §1
# [7] = tested on: Clostridium cadaveris; experiment: Antimicrobial activity against Clostridium cadaveris isolated from intra-abdominal infection and pelvic inflammatory disease patients after 48 hrs by agar dilution method; format: functional; in short: as §1
# [8] = tested on: Prevotella intermedia; experiment: Antimicrobial activity against beta lactamase-positive Prevotella intermedia isolated from intra-abdominal infection and pelvic inflammatory disease patients after 48 hrs by agar dilution method; format: functional; in short: as §1
# [9] = tested on: Bacteroides fragilis; experiment: Bactericidal activity against beta lactamase-positive Bacteroides fragilis isolated from intra-abdominal infection and pelvic inflammatory disease patients assessed as bacterial killing at MIC after 24 hrs by time kill analysis; format: functional; in short: as §3
# [10] = tested on: Peptoniphilus asaccharolyticus; experiment: Antimicrobial activity against Peptoniphilus asaccharolyticus isolated from intra-abdominal infection and pelvic inflammatory disease patients after 48 hrs by agar dilution method; format: functional; in short: as §1
# [11] = tested on: Clostridioides difficile; experiment: Bactericidal activity against Clostridium difficile isolated from intra-abdominal infection and pelvic inflammatory disease patients assessed as 99.9% bacterial killing at 2 times MIC after 48 hrs by time kill analysis; format: functional, organism-based; in short: as §3
# [12] = tested on: Finegoldia magna; experiment: Bactericidal activity against beta lactamase-positive Finegoldia magna isolated from intra-abdominal infection and pelvic inflammatory disease patients assessed as 99.9% bacterial killing at 2 times MIC after 48 hrs by time kill analysis; format: functional, organism-based; in short: as §3
# [13] = tested on: Anaerococcus tetradius; experiment: Antimicrobial activity against Anaerococcus tetradius isolated from intra-abdominal infection and pelvic inflammatory disease patients after 48 hrs by agar dilution method; format: functional; in short: as §1
# [14] = tested on: Bacteroides fragilis; experiment: Bactericidal activity against beta lactamase-positive Bacteroides fragilis isolated from intra-abdominal infection and pelvic inflammatory disease patients assessed as bacterial killing at 2 times MIC after 48 hrs by time kill analysis; format: functional; in short: as §3
# [15] = tested on: Prevotella nigrescens; experiment: Antimicrobial activity against beta lactamase-positive Prevotella nigrescens isolated from intra-abdominal infection and pelvic inflammatory disease patients after 48 hrs by agar dilution method; format: functional; in short: as §1
# [16] = tested on: Paeniclostridium sordellii; experiment: Antimicrobial activity against Clostridium sordellii isolated from intra-abdominal infection and pelvic inflammatory disease patients after 48 hrs by agar dilution method; format: functional; conditions: Paraclostridium sordellii; in short: as §1
# [17] = tested on: Clostridioides difficile; experiment: Antimicrobial activity against Clostridium difficile isolated from intra-abdominal infection and pelvic inflammatory disease patients after 48 hrs by time kill analysis; format: functional
# In short: (§4)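 Macrodilution in prereduced brucella broth with 5% laked horse blood cells, 5 μg/ml hemin and 1 μg/ml vitamin K1. Final inoculum 10^6 to 10^7 CFU/ml, prepared inside the anaerobe chamber. Vials incubated 48 h at 35°C in a shaking water bath. MIC read by inspecting the time-kill tubes, alongside an antibiotic-free growth control.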
# [18] = tested on: Prevotella intermedia; experiment: Bactericidal activity against beta lactamase-positive Prevotella intermedia isolated from intra-abdominal infection and pelvic inflammatory disease patients assessed as bacterial killing at 2 times MIC after 48 hrs by time kill analysis; format: functional
# In short: (§5)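 Anaerobic macrodilution time-kill. Inoculum from brucella blood plates, prepared and diluted in prereduced brucella broth inside the anaerobe chamber. Final 10^6 to 10^7 CFU/ml in prereduced brucella broth with 5% laked horse blood cells, 5 μg/ml hemin and 1 μg/ml vitamin K1. […] Shaken at 35°C for 48 h. Viable counts taken at 6, 12, 24 and 48 h. 99.9% kill taken as bactericidal.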
# [19] = tested on: Bacteroides fragilis; experiment: Antimicrobial activity against beta lactamase-positive Bacteroides fragilis isolated from intra-abdominal infection and pelvic inflammatory disease patients after 48 hrs by agar dilution method; format: functional; in short: as §1
# [20] = tested on: Finegoldia magna; experiment: Antimicrobial activity against Finegoldia magna isolated from intra-abdominal infection and pelvic inflammatory disease patients after 48 hrs by agar dilution method; format: functional; in short: as §1
# [21] = tested on: Porphyromonas gingivalis; experiment: Antimicrobial activity against Porphyromonas gingivalis isolated from intra-abdominal infection and pelvic inflammatory disease patients after 48 hrs by agar dilution method; format: functional; in short: as §1
# [22] = tested on: Prevotella intermedia; experiment: Bactericidal activity against beta lactamase-positive Prevotella intermedia isolated from intra-abdominal infection and pelvic inflammatory disease patients assessed as bacterial killing at MIC after 24 hrs by time kill analysis; format: functional; in short: as §5
# [23] = tested on: Finegoldia magna; experiment: Bactericidal activity against beta lactamase-positive Finegoldia magna isolated from intra-abdominal infection and pelvic inflammatory disease patients assessed as bacterial killing at MIC after 24 hrs by time kill analysis; format: functional; in short: as §5
# [24] = tested on: Peptostreptococcus anaerobius; experiment: Antimicrobial activity against Peptostreptococcus anaerobius isolated from intra-abdominal infection and pelvic inflammatory disease patients after 48 hrs by agar dilution method; format: functional; in short: as §1
# [25] = tested on: Thomasclavelia ramosa; experiment: Antimicrobial activity against Clostridium ramosum isolated from intra-abdominal infection and pelvic inflammatory disease patients after 48 hrs by agar dilution method; format: functional; in short: as §1
# [26] = tested on: Finegoldia magna; experiment: Antimicrobial activity against beta lactamase-positive Finegoldia magna isolated from intra-abdominal infection and pelvic inflammatory disease patients after 48 hrs by time kill analysis; format: functional; in short: as §2
# [27] = tested on: Clostridium perfringens; experiment: Antimicrobial activity against Clostridium perfringens isolated from intra-abdominal infection and pelvic inflammatory disease patients after 48 hrs by time kill analysis; format: functional; in short: as §4
# [28] = tested on: Enterocloster clostridioformis; experiment: Antimicrobial activity against Clostridium clostridioforme isolated from intra-abdominal infection and pelvic inflammatory disease patients after 48 hrs by agar dilution method; format: functional; in short: as §1
# [29] = tested on: Fusobacterium nucleatum; experiment: Bactericidal activity against beta lactamase-positive Fusobacterium nucleatum isolated from intra-abdominal infection and pelvic inflammatory disease patients assessed as bacterial killing at MIC after 24 hrs by time kill analysis; format: functional; in short: as §5
Structure (SMILES),MIC50 [1],MIC90 [1],Activity [2],MIC [3],MIC [4],Activity [5],MIC [6],MIC [7],MIC50 [8],MIC90 [8],Activity [9],MIC [10],MIC50 [10],MIC90 [10],Activity [11],Activity [12],MIC50 [13],Activity [14],MIC50 [15],MIC90 [15],further results
C[C@@H](O)[C@H]1C(=O)N2C(C(=O)O)=C(S[C@@H]3CN[C@H](C(=O)Nc4cccc(C(=O)O)c4)C3)[C@H](C)[C@H]12,0.125 µg/mL,0.5 µg/mL,90%,≤ 0.016 µg/mL,0.03 µg/mL,99%,0.125 µg/mL,≤ 0.016 µg/mL,0.03 µg/mL,0.25 µg/mL,90%,≤ 0.016 µg/mL,≤ 0.016 µg/mL,0.06 µg/mL,inactive,inactive,0.06 µg/mL,99%,0.03 µg/mL,0.06 µg/mL,MIC [13]: 0.06 µg/mL; MIC [16]: 0.03 µg/mL; MIC [17]: 4 µg/mL; Activity [18]: 99%; MIC [19]: 0.25 µg/mL; MIC50 [19]: 0.25 µg/mL; MIC90 [19]: 2 µg/mL; MIC50 [20]: 0.06 µg/mL; MIC90 [20]: 0.06 µg/mL; MIC [21]: ≤ 0.016 µg/mL; Activity [22]: 90%; Activity [23]: 90%; MIC50 [24]: 0.5 µg/mL; MIC90 [24]: 2 µg/mL; MIC [25]: 1 µg/mL; MIC50 [25]: 1 µg/mL; MIC [26]: 0.03 µg/mL; MIC [27]: 0.125 µg/mL; MIC [28]: 1 µg/mL; Activity [29]: 90%
C[C@@H](O)[C@H]1C(=O)N2C(C(=O)O)=C(S[C@@H]3CN[C@H](CNS(N)(=O)=O)C3)[C@H](C)[C@H]12 [DORIPENEM],0.03 µg/mL,0.125 µg/mL,90%,0.03 µg/mL,0.06 µg/mL,99%,0.06 µg/mL,0.03 µg/mL,0.03 µg/mL,0.125 µg/mL,90%,≤ 0.016 µg/mL,≤ 0.016 µg/mL,0.03 µg/mL,inactive,inactive,0.03 µg/mL,99%,0.03 µg/mL,0.06 µg/mL,MIC [16]: 0.03 µg/mL; MIC [17]: 1 µg/mL; Activity [18]: 99%; MIC50 [19]: 0.25 µg/mL; MIC90 [19]: 1 µg/mL; MIC [20]: 0.06 µg/mL; MIC50 [20]: 0.06 µg/mL; MIC90 [20]: 0.125 µg/mL; MIC [21]: ≤ 0.016 µg/mL; Activity [22]: 90%; Activity [23]: 90%; MIC50 [24]: 0.25 µg/mL; MIC90 [24]: 2 µg/mL; MIC [25]: 0.5 µg/mL; MIC50 [25]: 0.5 µg/mL; MIC [26]: 0.06 µg/mL; MIC [27]: 0.03 µg/mL; MIC [28]: 1 µg/mL; Activity [29]: 90%
